# Screening data deposited in PubChem BioAssay by The Scripps Research Institute Molecular Screening Center.
# Sampled rows, rich in hits. Any-hit rate of the full collection: about 1.2%.
# IDE inh: human IDE inhibitors in live cells, primary screen, fluorescence polarization, HEK cells, FAbetaB substrate | FAbetaB cleavage | AID 434962, 2010 | actives 0.41% (n = 320,000) | inhibition, % at 5.59 µM | Insulin-degrading enzyme (Homo sapiens), P14735;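 active = percent inhibition above the average of all tested compounds plus 3 SD, set per screening campaign, cut at about 16% in these data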;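 note: IDE supplied by intact live HEK cells; FP after avidin binding of uncleaved biotin substrate so inhibition keeps polarization high; 0% = DMSO wells and 100% = 60 µM reference IDE inhibitor Ii1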
# Target sequence (P14735 whole entry, looked up): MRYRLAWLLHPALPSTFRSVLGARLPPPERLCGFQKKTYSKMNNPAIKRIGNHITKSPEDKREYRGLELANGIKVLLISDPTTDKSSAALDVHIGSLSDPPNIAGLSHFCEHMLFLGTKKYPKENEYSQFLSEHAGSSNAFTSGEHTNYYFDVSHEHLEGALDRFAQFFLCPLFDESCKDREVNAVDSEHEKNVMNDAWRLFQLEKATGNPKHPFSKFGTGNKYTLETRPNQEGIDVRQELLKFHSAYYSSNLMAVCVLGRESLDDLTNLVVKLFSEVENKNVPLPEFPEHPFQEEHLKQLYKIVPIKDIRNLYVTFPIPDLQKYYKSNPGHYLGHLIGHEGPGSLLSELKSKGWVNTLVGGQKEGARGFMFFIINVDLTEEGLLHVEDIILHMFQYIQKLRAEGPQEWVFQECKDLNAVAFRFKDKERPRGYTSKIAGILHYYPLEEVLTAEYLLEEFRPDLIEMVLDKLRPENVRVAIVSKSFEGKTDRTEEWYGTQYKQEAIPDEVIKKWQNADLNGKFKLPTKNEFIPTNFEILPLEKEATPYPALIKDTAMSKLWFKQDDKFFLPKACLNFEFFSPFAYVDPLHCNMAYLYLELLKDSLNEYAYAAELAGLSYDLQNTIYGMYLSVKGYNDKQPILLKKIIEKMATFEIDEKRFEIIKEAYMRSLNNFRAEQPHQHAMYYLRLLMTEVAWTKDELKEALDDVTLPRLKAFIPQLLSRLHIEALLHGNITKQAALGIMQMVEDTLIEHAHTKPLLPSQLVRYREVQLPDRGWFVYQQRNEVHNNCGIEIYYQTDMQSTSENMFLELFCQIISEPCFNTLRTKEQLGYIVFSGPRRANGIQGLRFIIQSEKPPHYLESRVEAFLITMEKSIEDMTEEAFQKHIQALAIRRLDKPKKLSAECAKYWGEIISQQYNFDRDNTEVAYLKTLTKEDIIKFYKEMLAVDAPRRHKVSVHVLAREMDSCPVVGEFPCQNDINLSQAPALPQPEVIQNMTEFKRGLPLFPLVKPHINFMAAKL
# procasp3 activ: activators of human procaspase-3 D3A mutant, primary screen, biochemical, absorbance, PC-3 D3A mutant, single concentration; recombinant procaspase-3 D3A, Ac-DEVD-pNA absorbance 405 nm; activation, % at 8.5 µM; actives 0.11% (n = 330,000); AID 463141, 2010;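 active = activation above the mean of all tested compounds plus 3 SD, cut at about 21% in these data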;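 note: 0% = DMSO alone and 100% = DMSO wells spiked with extra 5 µM PC-3 D3A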
#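 material = Procaspase-3 D3A mutant | probe or stimulus = Ac-DEVD-pNA | compound = single dose, 8.5 µM nominal compound, 0.8% DMSO | timing = 1 h preincubation, 2 h reaction | measured by = 405 nm absorbance of p-nitroaniline, reads at 0 and 120 min | benchmarks = DMSO-only low control, 5 µM PC-3 D3A high control | repeats = singlicate, each compound tested once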
# procasp7 counter: procaspase-7 activators, primary screen, counter-screen for procaspase-3 activator project, biochemical, absorbance, HTS, human | recombinant procaspase-7, Ac-DEVD-pNA absorbance 405 nm; D23A/D198A/D206A triple mutant, cannot self-cleave; scale: DMSO 0, 5 µM enzyme 100 | activation, % at 8.5 µM | actives 0.093% (n = 330,000) | AID 463210, 2010;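 active = percent activation above the screen-wide mean plus 3 SD, cut at about 25% in these data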
#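 Assay system: Uncleavable procaspase-7 mutant enzyme / Input: 2 µM procaspase-7 mutant as dispensed / Dosing: single nominal 8.5 µM compound dose, 0.8% DMSO final / Timing: 1 h enzyme–compound preincubation and 2 h substrate reaction, both 25 °C / Detection: p-Nitroaniline absorbance at 405 nm, read at 0 and 120 min / Replication: singlicate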
# IDE cell activ: human IDE activators in live cells, primary screen, fluorescence polarization, HEK cells, FAbeta-B substrate; FAbeta-B cleavage; 0% vehicle, 100% cell-free pure enzyme wells; activation, % at 5.96 µM; actives 0.073% (n = 340,000); AID 493087, 2011; Insulin-degrading enzyme (Homo sapiens), P14735;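 active = activation above the mean of all tested compounds plus 3 SD, set per screening campaign, cut at about 17% in these data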
# TPT1 inh: Candida albicans TPT1 enzyme inhibitors, primary screen, biochemical, fluorescence polarization; tRNA 2'-phosphotransferase TPT1 (Candida albicans SC5314); actives 0.81% (n = 300,000); recombinant caTPT1, FP RNA substrate dephosphorylation; inhibition, % at 5 µM;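 active = inhibition above the mean of all tested compounds plus 3 SD, set per screening campaign, cut at about 24% in these data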;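 note: plate controls were DMSO alone for no effect and ferristatin control at 100 nM for full effect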
# procasp7 triplic: procaspase-7 activators, counter-screen for procaspase-3 activator project, biochemical, absorbance, triplicate, human. recombinant procaspase-7, Ac-DEVD-pNA absorbance; asp23/198/206-to-Ala mutant, cannot self-cleave. 210 tested, under 10 active. shares compounds with procasp3 activ. AID 488941, 2010. activation, % at 8.5 µM;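 active = mean activation above a set limit taken from an earlier procaspase-7 screen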;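 note: 0% = DMSO wells and 100% = DMSO plus 5 µM procaspase-7 enzyme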
# procasp3 conf: activators of human procaspase-3 D3A mutant, confirmation, biochemical, absorbance, PC-3 D3A mutant, triplicate; activation, % at 8.5 µM; actives 10% (n = 210); AID 488954, 2010; recombinant PC-3 D3A, Ac-DEVD-pNA absorbance 405 nm; 100% is higher-enzyme control; shares compounds with procasp3 activ;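 active = mean activation above a set limit carried over from the earlier primary screen, cut at about 22% in these data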
# * hit, by the source's call; nt = no result shown.
SMILES,IDE inh,procasp3 activ,procasp7 counter,IDE cell activ,TPT1 inh,procasp7 triplic,procasp3 conf
OCCOc1cccc(CN2CCC(CO)(CCOc3ccccc3)CC2)c1,-0.7,25.3*,5.6,-0.8,-3.9,2.0,4.6
Cc1c(CCC(=O)NC2CC2)c(=O)oc2cc(O)ccc12,6.9,22.9*,16.6,2.3,-4.1,-20.7,-12.6
CC(=O)c1sc2nsc(SCCN3CCCCC3)c2c1N,3.8,-7.6,-25.9,nt,-8.4,nt,nt
CCc1ccccc1Nc1nc(N)nc(COC(=O)CCC(=O)c2ccc(F)cc2)n1,-1.9,5.1,-6.4,4.2,nt,nt,nt
CN1/C(=C/C=C(C#N)C#N)C(C)(C)c2ccccc21,-4.5,-0.1,-3.2,-2.6,12.9,nt,nt
Oc1ccc(N=Cc2ccc(-c3cccs3)s2)cc1,2.6,35.2*,23.5,3.2,3.6,-21.8,-12.4
CCCNC(=O)c1ccc2c(=O)c(O)c(-c3ccc(C)cc3)[nH]c2c1,-2.3,99.8*,20.0,-0.6,-25.1,21.2,28.5*
CC(C1CC2CCC1C2)n1c(-c2ccco2)n[nH]c1=S (stereo not drawn),-5.4,-10.9,-38.0,-3.4,-0.4,nt,nt
CCCNC(=O)c1ccc2c(=O)c(O)c(-c3ccc(OC)cc3)[nH]c2c1,-3.4,118.8*,-2.0,0.0,-18.3,-1.8,0.5
COc1ccc(C2CC(c3ccccc3C(F)(F)F)=NN2c2ccc(S(N)(=O)=O)cc2)cc1 (stereo not drawn),nt,34.8*,23.8,3.7,nt,-20.4,-14.4
Cc1sc2ncnc(SCC(=O)Nc3ccc(S(=O)(=O)N4CCOCC4)cc3)c2c1C,13.4,22.6*,3.7,-8.0,nt,-0.2,2.1
CC1CCN(CCCNC(=O)COc2cc(=O)n(C)c3ccccc23)CC1,0.1,38.1*,3.8,4.5,-1.3,1.3,4.8
Cc1cccc(-c2nc(CS(=O)CC(=O)N3CC(C)CC(C)C3)c(C)o2)c1 (stereo not drawn),3.0,-4.3,-10.2,4.0,0.9,nt,nt
COC(=O)c1ccccc1NCc1cc(=O)oc2cc(O)c(O)cc12,2.3,53.2*,18.0,-1.4,1.9,10.2,53.5*
CCOC(=O)C1(CCCc2ccccc2)CCN(C(=O)c2cncs2)CC1,0.8,-3.7,3.1,-8.8,-0.7,nt,nt
COc1cc2cc3c(N)c(C(=O)NCc4ccco4)sc3nc2cc1OC,9.8,-14.2,-6.1,-9.3,11.5,nt,nt
CC1(C)CC(=O)C2=C(C1)c1c(ccc3ccccc13)NC2c1ccc(Br)o1 (stereo not drawn),-1.2,29.4*,16.0,3.2,0.6,31.0*,3.6
CC(=O)Nc1cccc(NC(=O)c2ccc(COc3ccccc3)cc2)c1,nt,nt,nt,8.3,nt,nt,nt
CSc1ccccc1NC(=O)CN1CCN(S(=O)(=O)c2ccccc2[N+](=O)[O-])CC1,-1.5,-5.9,-2.4,5.0,nt,nt,nt
COC(=O)c1c(NC(=O)c2cccc(S(=O)(=O)N3CCN(C)CC3)c2)sc(C)c1C,0.4,5.3,-5.8,4.5,-1.7,nt,nt
C=C(C)CSc1nnc2n(N)c(=O)c3ccccc3n12,-0.9,21.6*,4.8,-2.4,-1.2,0.1,3.7
Cc1ccc2nc(CSc3nc(C)cc(C)c3C#N)[nH]c2c1,3.8,69.0*,7.3,-9.1,4.2,-20.1,-10.9
COc1cc(C(=O)NCC2CCCN2S(=O)(=O)c2cccs2)cc(OC)c1OC (stereo not drawn),-6.1,-2.7,1.0,1.1,-0.4,nt,nt
COc1cc(/C=C2\SC(=S)N(NC(=O)c3cccc(O)c3)C2=O)ccc1O,nt,nt,nt,-90.6,nt,nt,nt
CCCNC(=O)c1ccc2c(=O)c(O)c(-c3ccsc3)[nH]c2c1,-1.9,2.4,-0.8,4.7,-37.4,nt,nt
SMILES,IDE inh,procasp3 activ,procasp7 counter,IDE cell activ,TPT1 inh,procasp7 triplic,procasp3 conf
COc1ccc(OCCn2cc(/C=C(\C#N)C(=O)NCc3ccco3)c3ccccc32)cc1,2.7,4.8,6.7,9.2,0.1,nt,nt
COc1ccccc1CNC(=O)CS(=O)Cc1nc(-c2ccccc2C)oc1C (stereo not drawn),-0.3,73.3*,-3.5,6.1,0.1,-5.8,1.4
CN(CC(=O)Nc1cccc(S(=O)(=O)NC2=NCCC2)c1)Cc1ccccc1Cl,1.0,10.1,-5.4,1.9,nt,nt,nt
O=C(COC(=O)COc1ccc2ccccc2c1)NCC(F)(F)F,-1.9,-1.1,3.2,1.2,-0.1,nt,nt
CCCCN(C(=O)CSCC(=O)Nc1cccc(C)c1)c1c(N)n(Cc2ccccc2)c(=O)[nH]c1=O,-3.1,23.7*,2.2,5.8,-0.3,1.3,2.9
CCc1cc2c(CN(C)Cc3ccccc3F)cc(=O)oc2cc1O,2.4,46.4*,21.1,2.0,-1.3,-22.1,-15.8
O=C(O)c1cccc(Cn2c(Cl)c(/C=N/NC(=O)c3ccccc3Cl)sc2=O)c1,-3.5,2.2,0.5,1.8,-0.2,nt,nt
N=c1oc2ccccc2cc1-c1nc(-c2ccccc2)cs1,8.7,43.3*,20.6,0.0,3.1,-21.1,-14.8
CCN(CC)c1ccc(/C=N/NC(=S)NCc2ccco2)cc1,9.4,27.4*,14.3,4.9,-2.5,1.5,30.9*
COc1ccc(-c2nc3ccc(N4CCCC4)cc3c(=O)[nH]2)cc1OC,0.6,31.4*,-5.0,-2.1,-0.5,-19.8,-9.9
COC(=O)C1=C(NC(=O)c2cccc(OC)c2)CCS1,8.2,28.6*,24.8,-5.6,-2.9,2.1,7.6
CCCn1c2ccccc2c2nnc(SCC(=O)Nc3nnc(CC(=O)OCC)s3)nc21,0.1,84.3*,7.9,4.6,2.5,2.9,4.0
Cc1ccc(OCC(O)CN2CCN(c3ccccc3)CC2)cc1 (stereo not drawn),-2.0,2.9,9.5,1.9,-2.2,nt,nt
CC1(C)CC(NCCN2CCN(C3=CC(=C(C#N)C#N)CC(C)(C)C3)CC2)=CC(=C(C#N)C#N)C1,3.6,3.9,8.8,0.7,-0.8,nt,nt
Cc1ccccc1OCCC(=O)Nc1ccc2c(C)cc(=O)oc2c1,0.5,-1.2,11.7,2.1,1.6,nt,nt
O=C(Cc1c(O)c2ccccc2[nH]c1=O)NC1CCCCCCC1,9.6,22.0*,-7.1,5.6,1.1,0.3,7.1
COc1ccc(C2=NC(=O)/C(=C\c3cc(OC)c(OC)c(OC)c3)O2)cc1,4.5,26.0*,23.3,-3.5,2.5,26.5*,32.6*
